pEC50: −log10 of the molar value. One block for each compound: values may come before it.
Key:
Hippocampus [1] = assay: Cognitive enhancing effect in Sprague-Dawley rat hippocampal CA1 region assessed as increase in amplitude of populations spikes at 10 uM; type: functional
How it was run: (§1)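 Male Sprague–Dawley rats (75–150 g) were halothane-anesthetized and decapitated. Coronal hippocampal slices were cut in ice-cold carbogenated aCSF and rested 1 h at room temperature. Extracellular field PS were recorded in CA1 after at least 15 min of stable baseline. Compound (10 mM DMSO stock, diluted ≥1000-fold in aCSF) was bath-perfused, then washed out. Amplitude was normalized to the mean of 4–5 pre-drug responses; mean ± SE, paired t-test.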

Hippocampus [2] = assay: Cognitive enhancing effect in Sprague-Dawley rat hippocampal CA1 region assessed as increase in amplitude of populations spikes at 100 uM; type: functional
Hippocampus [3] = assay: Cognitive enhancing effect in Sprague-Dawley rat hippocampal CA1 region assessed as increase in amplitude of populations spikes at 10 uM after 20 mins of compound wash out; type: functional; how it was run: as §1
Hippocampus [4] = assay: Cognitive enhancing effect in Sprague-Dawley rat hippocampal CA1 region assessed as increase in amplitude of populations spikes; type: functional, tissue-based; how it was run: as §1
Hippocampus [5] = assay: Cognitive enhancing effect in Sprague-Dawley rat hippocampal CA1 region assessed as increase in amplitude of populations spikes at 10 uM in presence of CPT relative to basal level; type: functional
How it was run: (§2)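 CA1 field PS were recorded extracellularly in coronal hippocampal slices from male Sprague–Dawley rats (75–150 g), kept in carbogenated aCSF. Receptor antagonists (d-tubocurarine, atropine, CGP55845 or 8-cyclopentyl-theophylline) were bath-perfused together with the compound, which was diluted ≥1000-fold from a 10 mM DMSO stock. PS amplitude was normalized to the mean of 4–5 responses before drug; mean ± SE, Student's t-test.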

Hippocampus [6] = assay: Cognitive enhancing effect in Sprague-Dawley rat hippocampal CA1 region assessed as amplitude of populations spikes at 10 uM in presence of d-tubocurarine; type: functional; how it was run: as §2
Hippocampus [7] = assay: Cognitive enhancing effect in Sprague-Dawley rat hippocampal CA1 region assessed as increase in amplitude of populations spikes at 10 uM in presence of CGP-55845 relative to basal level; type: functional; how it was run: as §2
Hippocampus [8] = assay: Cognitive enhancing effect in Sprague-Dawley rat hippocampal CA1 region assessed as increase in amplitude of populations spikes at 10 uM in presence of atropine; type: functional; how it was run: as §2
Hippocampus [9] = assay: Cognitive enhancing effect in Sprague-Dawley rat hippocampal CA1 region assessed as increase in amplitude of populations spikes at 1 uM; type: functional
How it was run: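 Male Sprague-Dawley rats (75–150 g) anesthetized with halothane and decapitated. 400 µm coronal hippocampal slices cut in ice-cold carbogenated aCSF, then held 1 h at room temperature. Extracellular field recording of evoked population spikes in CA1. After at least 15 min of stable baseline, analogs (10 mM DMSO stocks, diluted ≥1000-fold in aCSF) were bath-perfused. Amplitude normalized to the mean of 4–5 pre-drug responses.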

Hippocampus [10] = assay: Decrease in amplitude of populations spikes in Sprague-Dawley rat hippocampal CA1 region at 10 uM; type: functional; set-up: scale not given: the % may be the effect or the level left; how it was run: as §1
Hippocampus [11] = assay: Decrease in amplitude of populations spikes in Sprague-Dawley rat hippocampal CA1 region at 10 uM after 10 mins of compound wash out; type: functional; set-up: scale not given: the % may be the effect or the level left; how it was run: as §1
Hippocampus [12] = assay: Decrease in amplitude of populations spikes in Sprague-Dawley rat hippocampal CA1 region; type: functional, tissue-based; how it was run: as §1

Structure (SMILES): Cn1c(=O)c2c(ncn2CC(=O)N2CCCCCC2=O)n(C)c1=O
Activity (Hippocampus [1]): 42.4%

Structure (SMILES): COc1cc2c3cc1Oc1cc(ccc1O)C[C@@H]1c4c(cc(OC)c(O)c4Oc4ccc(cc4)C[C@@H]3N(C)CC2)CC[N+]1(C)C.[Cl-]
Activity (Hippocampus [2]): 1.8%

pEC50 (Hippocampus [4]): 5.70
Structure (SMILES): Cn1c(=O)c2c(ncn2CCCC(=O)N2CCCCCC2=O)n(C)c1=O
Activity (Hippocampus [3]): 45.8% | Activity (Hippocampus [4]): Dose-dependent effect | Activity (Hippocampus [1]): 56.5% | Activity (Hippocampus [5]): 47.9% | Activity (Hippocampus [6]): -2.5% | Activity (Hippocampus [7]): 32.7% | Activity (Hippocampus [8]): 0.2%

Structure (SMILES): Cn1c(=O)c2c(ncn2CCCC(=O)N2CCCC2=O)n(C)c1=O
Activity (Hippocampus [1]): 6.4%

Structure (SMILES): Cn1c(=O)c2c(ncn2CCC(=O)N2CCCCCC2=O)n(C)c1=O
Activity (Hippocampus [1]): 40.9%

Structure (SMILES): C[C@H](NC[C@H](O)CP(=O)(O)Cc1ccccc1)c1ccc(Cl)c(Cl)c1
Activity (Hippocampus [9]): 53.8%

pEC50 (Hippocampus [12]): 7.22
Structure (SMILES): Cn1c(=O)c2c(ncn2CCCC(=O)N2CCCCC2=O)n(C)c1=O
Activity (Hippocampus [10]): -25.9% | Activity (Hippocampus [11]): 91.1% | Activity (Hippocampus [5]): -27.6% | Activity (Hippocampus [7]): 10.6% | Activity (Hippocampus [12]): Dose-dependent effect

Structure (SMILES): CC[C@@]1(O)C(=O)OCc2c1cc1n(c2=O)Cc2cc3ccccc3nc2-1 [CAMPTOTHECIN]
Activity (Hippocampus [9]): 51.6%

Structure (SMILES): Cn1c(=O)c2c(ncn2CC(=O)N2CCCC2=O)n(C)c1=O
Activity (Hippocampus [1]): 6.4%
